Values after ≈ are worked out from the molar mass of the structure shown. Active and inactive are the calls of the source. No cut-off for these calls is given here.
Legend:
Salmonella typhimurium [1] = experiment: Antibacterial activity against Salmonella typhimurium ATCC 13311 assessed as bacterial growth inhibition after overnight incubation by spot-on-lawn assay; assay type: functional, Salmonella enterica subsp. enterica serovar Typhimurium; details: Salmonella enterica
Outline: (§1)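 Overnight cultures were grown in Luria broth at 37 °C and used to seed 5 mL soft agar (0.75%) in the same medium, poured over 1.5% hard agar. Compounds in MQ-H2O or DMSO were two-fold serially diluted from stock, and 10 µL of each was spotted. After drying, plates were incubated overnight at 37 °C. Growth inhibition at each spot was scored, and MIC was taken from triplicates.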

Escherichia coli [2] = experiment: Antibacterial activity against Escherichia coli ATCC 25922 assessed as bacterial growth inhibition after overnight incubation by spot-on-lawn assay; assay type: functional; outline: as §1
Acinetobacter baumannii [3] = experiment: Antibacterial activity against Acinetobacter baumannii ATCC 19606 assessed as bacterial growth inhibition after overnight incubation by spot-on-lawn assay; assay type: functional; details: ATCC 19606 = CIP 70.34 = JCM 6841; outline: as §1
Pseudomonas aeruginosa [4] = experiment: Antibacterial activity against Pseudomonas aeruginosa ATCC 14207 assessed as bacterial growth inhibition after overnight incubation by spot-on-lawn assay; assay type: functional; outline: as §1
Enterococcus faecalis [5] = experiment: Antibacterial activity against Enterococcus faecalis ATCC 7080 assessed as bacterial growth inhibition after overnight incubation by spot-on-lawn assay; assay type: functional
Outline: (§2)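 Lawns were prepared in All Purpose Tween medium at 25 °C: overnight cultures went into 5 mL soft agar (0.75%) poured onto 1.5% agar plates. Aqueous or DMSO solutions were two-fold serially diluted, and 10 µL aliquots were spotted and dried. Plates were incubated overnight at 25 °C. Inhibition was read at the spot locations, and MIC was based on triplicates.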

Listeria monocytogenes [6] = experiment: Antibacterial activity against Listeria monocytogenes ATCC 15313 assessed as bacterial growth inhibition after overnight incubation by spot-on-lawn assay; assay type: functional; outline: as §2
Staphylococcus aureus [7] = experiment: Antibacterial activity against Staphylococcus aureus ATCC 25923 assessed as bacterial growth inhibition after overnight incubation by spot-on-lawn assay; assay type: functional
Outline: (§3)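 Tryptic Soy Broth at 25 °C was used for culture and for the 0.75% soft-agar overlay, which was seeded from overnight cultures and poured onto 1.5% agar. Two-fold dilution series in MQ-H2O or DMSO were spotted (10 µL), dried, and incubated overnight at 25 °C. Growth inhibition at each spot was recorded, and MIC was derived from triplicate assays.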

Salmonella typhimurium [8] = experiment: Antibacterial activity against Salmonella typhimurium ATCC 13311 assessed as bacterial growth inhibition at 250 mg/ml after overnight incubation by spot-on-lawn assay; assay type: functional, organism-based; details: Salmonella enterica subsp. enterica serovar Typhimurium; outline: as §1
Escherichia coli [9] = experiment: Antibacterial activity against Escherichia coli ATCC 25922 assessed as bacterial growth inhibition at 250 mg/ml after overnight incubation by spot-on-lawn assay; assay type: functional, organism-based; outline: as §1
Acinetobacter baumannii [10] = experiment: Antibacterial activity against Acinetobacter baumannii ATCC 19606 assessed as bacterial growth inhibition at 250 mg/ml after overnight incubation by spot-on-lawn assay; assay type: functional, organism-based; details: ATCC 19606 = CIP 70.34 = JCM 6841; outline: as §1
Pseudomonas aeruginosa [11] = experiment: Antibacterial activity against Pseudomonas aeruginosa ATCC 14207 assessed as bacterial growth inhibition at 250 mg/ml after overnight incubation by spot-on-lawn assay; assay type: functional, organism-based; outline: as §1
Listeria monocytogenes [12] = experiment: Antibacterial activity against Listeria monocytogenes ATCC 15313 assessed as bacterial growth inhibition at 250 mg/ml after overnight incubation by spot-on-lawn assay; assay type: functional, organism-based; outline: as §2
Enterococcus faecalis [13] = experiment: Antibacterial activity against Enterococcus faecalis ATCC 7080 assessed as bacterial growth inhibition at 250 mg/ml after overnight incubation by spot-on-lawn assay; assay type: functional, organism-based; outline: as §2
Staphylococcus aureus [14] = experiment: Antibacterial activity against Staphylococcus aureus ATCC 25923 assessed as bacterial growth inhibition at 250 mg/ml after overnight incubation by spot-on-lawn assay; assay type: functional, organism-based; outline: as §3

Structure (SMILES)	MIC (Salmonella typhimurium [1]) [mg/mL]	MIC (Escherichia coli [2]) [mg/mL]	MIC (Acinetobacter baumannii [3]) [mg/mL]	MIC (Pseudomonas aeruginosa [4]) [mg/mL]	MIC (Enterococcus faecalis [5]) [mg/mL]	MIC (Listeria monocytogenes [6]) [mg/mL]	MIC (Staphylococcus aureus [7]) [mg/mL]	Activity (Salmonella typhimurium [8])	Activity (Escherichia coli [9])	Activity (Acinetobacter baumannii [10])	Activity (Pseudomonas aeruginosa [11])	Activity (Listeria monocytogenes [12])	Activity (Enterococcus faecalis [13])	Activity (Staphylococcus aureus [14])
C[C@H]1N[C@@H](CCCCN)C(=O)NNC1=O	3.9 (≈ 18.2 mM)	0.49 (≈ 2.29 mM)	0.98 (≈ 4.57 mM)	62 (≈ 289 mM)	62 (≈ 289 mM)	7.8 (≈ 36.4 mM)	31 (≈ 145 mM)							
C[C@H]1N[C@H](CCCCN)C(=O)NNC1=O	62 (≈ 289 mM)	31 (≈ 145 mM)	62 (≈ 289 mM)		16 (≈ 74.7 mM)	16 (≈ 74.7 mM)	62 (≈ 289 mM)							
C[C@H]1N[C@H](C)C(=O)NNC1=O								inactive	inactive	inactive	inactive	inactive	inactive	inactive
C[C@@H]1NCC(=O)NNC1=O	19 (≈ 133 mM)	2.3 (≈ 16.1 mM)	19 (≈ 133 mM)	38 (≈ 265 mM)		38 (≈ 265 mM)	75 (≈ 524 mM)							
C[C@H]1NCC(=O)NNC1=O	0.98 (≈ 6.85 mM)	0.06 (≈ 0.419 mM)	0.12 (≈ 0.838 mM)	3.9 (≈ 27.2 mM)	2 (≈ 14 mM)	2 (≈ 14 mM)	2 (≈ 14 mM)							
C[C@@H]1N[C@@H](C)C(=O)NNC1=O								inactive	inactive	inactive	inactive	inactive	inactive	inactive
C[C@@H]1N[C@H](C)C(=O)NNC1=O	26 (≈ 165 mM)	3.2 (≈ 20.4 mM)		52 (≈ 331 mM)	26 (≈ 165 mM)	26 (≈ 165 mM)	26 (≈ 165 mM)							

From ChEMBL document CHEMBL4680061, “Unveiling the active isomer of cycloalanopine, a cyclic opine from Lactobacillus rhamnosus LS8, through synthesis and analog production” (2020)
